Numbering of substitutions follows the chain as printed.
Assays:
Conditions in all cases: stereoisomer not certain
O52A1 = test system: T1, O52A1
T1 sequence (whole entry): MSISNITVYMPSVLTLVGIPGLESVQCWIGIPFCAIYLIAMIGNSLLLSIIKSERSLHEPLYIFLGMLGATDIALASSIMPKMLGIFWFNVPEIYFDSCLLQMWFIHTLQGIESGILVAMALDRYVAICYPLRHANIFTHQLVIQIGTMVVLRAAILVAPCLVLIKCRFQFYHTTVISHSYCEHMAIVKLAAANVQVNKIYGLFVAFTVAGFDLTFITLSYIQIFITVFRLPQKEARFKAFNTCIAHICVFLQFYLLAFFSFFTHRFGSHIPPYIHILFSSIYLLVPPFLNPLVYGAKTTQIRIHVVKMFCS
In short: (§1)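 Transient luciferase assays in mammalian cell lines were common, though methods varied by source. The values come from published papers and their supplementary material, with extra details from the original authors when needed. Responsive refers to a measured signal the original authors judged statistically different from baseline, and non-responsive (inactive) to the remainder.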

O52B6 V288I = test system: T2, O52B6 V288I
T2 sequence (whole entry): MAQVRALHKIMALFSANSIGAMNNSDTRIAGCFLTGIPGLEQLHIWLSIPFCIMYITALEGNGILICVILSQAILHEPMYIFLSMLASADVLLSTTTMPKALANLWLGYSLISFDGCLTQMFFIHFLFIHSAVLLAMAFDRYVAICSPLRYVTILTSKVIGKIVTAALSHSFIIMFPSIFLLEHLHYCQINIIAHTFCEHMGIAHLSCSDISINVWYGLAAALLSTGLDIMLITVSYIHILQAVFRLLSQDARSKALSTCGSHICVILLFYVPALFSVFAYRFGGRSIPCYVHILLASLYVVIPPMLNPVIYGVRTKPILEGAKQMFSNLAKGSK
In short: as §1

O52E2 R264C = test system: O52E2 R264C
In short: as §1

O52E4 = test system: O52E4
In short: as §1

O52E5 = test system: O52E5
In short: as §1

O52E8 = test system: O52E8
In short: as §1

O52H1 A89T H130R C242R = test system: T3, O52H1 A89T H130R C242R
T3 sequence (whole entry): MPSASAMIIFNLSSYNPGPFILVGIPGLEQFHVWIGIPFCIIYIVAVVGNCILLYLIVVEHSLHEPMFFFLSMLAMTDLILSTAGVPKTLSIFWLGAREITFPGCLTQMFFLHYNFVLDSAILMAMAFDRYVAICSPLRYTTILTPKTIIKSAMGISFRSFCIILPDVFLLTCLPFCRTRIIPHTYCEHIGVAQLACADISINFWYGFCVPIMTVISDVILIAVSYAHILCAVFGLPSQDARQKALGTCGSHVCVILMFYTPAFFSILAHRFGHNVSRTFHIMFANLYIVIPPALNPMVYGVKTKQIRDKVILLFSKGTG
In short: as §1

O52H1 H130R C242R = test system: T4, O52H1 H130R C242R
T4 sequence (whole entry): T3 sequence (whole entry) with T89A
In short: as §1

O52H1 = test system: T5, O52H1
T5 sequence (whole entry): T3 sequence (whole entry) with T89A, R130H, R242C
In short: as §1

O52I2 I74L = test system: T6, O52I2 I74L
T6 sequence (whole entry): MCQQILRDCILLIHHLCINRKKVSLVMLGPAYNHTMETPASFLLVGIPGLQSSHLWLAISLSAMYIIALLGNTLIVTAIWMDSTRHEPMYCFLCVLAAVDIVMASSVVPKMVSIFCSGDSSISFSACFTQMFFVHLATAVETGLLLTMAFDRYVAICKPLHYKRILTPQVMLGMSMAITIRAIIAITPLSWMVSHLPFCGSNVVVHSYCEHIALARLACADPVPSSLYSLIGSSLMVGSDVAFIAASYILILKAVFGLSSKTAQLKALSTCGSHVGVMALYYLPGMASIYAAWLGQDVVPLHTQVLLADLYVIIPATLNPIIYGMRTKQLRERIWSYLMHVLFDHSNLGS
In short: as §1

Measured: odorant receptor agonist call;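 also: active if original authors judged signal statistically different from baseline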

Chain of O52E8 (as listed by the source): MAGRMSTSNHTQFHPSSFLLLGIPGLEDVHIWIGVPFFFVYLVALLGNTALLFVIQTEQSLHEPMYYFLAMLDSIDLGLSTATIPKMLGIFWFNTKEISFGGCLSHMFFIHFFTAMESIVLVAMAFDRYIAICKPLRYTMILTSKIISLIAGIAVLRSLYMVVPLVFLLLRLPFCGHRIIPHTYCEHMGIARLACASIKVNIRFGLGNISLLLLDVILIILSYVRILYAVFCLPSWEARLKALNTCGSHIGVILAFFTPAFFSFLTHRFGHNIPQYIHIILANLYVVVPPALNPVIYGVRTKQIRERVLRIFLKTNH
Chain of O52E5 (as listed by the source): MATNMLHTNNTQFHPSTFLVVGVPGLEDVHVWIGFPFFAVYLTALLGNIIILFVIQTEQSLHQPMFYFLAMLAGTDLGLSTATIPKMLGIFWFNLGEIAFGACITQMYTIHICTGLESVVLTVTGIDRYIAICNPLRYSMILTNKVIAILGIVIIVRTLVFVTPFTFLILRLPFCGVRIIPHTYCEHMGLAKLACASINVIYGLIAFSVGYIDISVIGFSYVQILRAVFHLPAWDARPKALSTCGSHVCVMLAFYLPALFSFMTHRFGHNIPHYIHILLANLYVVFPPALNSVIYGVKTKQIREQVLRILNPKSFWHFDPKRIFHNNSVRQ
Chain of O52E2 R264C (as listed by the source, stated change not applied): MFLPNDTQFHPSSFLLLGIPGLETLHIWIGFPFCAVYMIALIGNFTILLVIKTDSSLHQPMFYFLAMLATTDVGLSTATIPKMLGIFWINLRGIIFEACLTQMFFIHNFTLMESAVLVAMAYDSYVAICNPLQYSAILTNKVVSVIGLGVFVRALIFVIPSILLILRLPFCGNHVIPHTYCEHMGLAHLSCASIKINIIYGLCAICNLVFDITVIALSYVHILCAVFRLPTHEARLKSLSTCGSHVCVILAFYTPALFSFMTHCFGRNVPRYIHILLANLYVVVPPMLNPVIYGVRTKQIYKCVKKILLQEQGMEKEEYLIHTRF
Chain of O52E4 (as listed by the source): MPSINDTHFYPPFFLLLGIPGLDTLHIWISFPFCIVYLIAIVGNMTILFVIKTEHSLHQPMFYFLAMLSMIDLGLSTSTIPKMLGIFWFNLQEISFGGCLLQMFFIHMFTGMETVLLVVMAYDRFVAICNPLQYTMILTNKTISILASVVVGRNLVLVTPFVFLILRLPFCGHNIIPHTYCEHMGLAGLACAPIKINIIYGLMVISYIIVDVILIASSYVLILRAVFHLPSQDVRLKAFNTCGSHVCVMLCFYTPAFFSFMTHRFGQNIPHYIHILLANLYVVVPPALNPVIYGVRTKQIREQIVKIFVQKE

CC1=C(O)C(=O)C(C)O1 (stereo not given)
inactive: O52A1 | O52B6 V288I | O52E2 R264C | O52E4 | O52E5 | O52E8 | O52H1 A89T H130R C242R | O52H1 H130R C242R | O52H1 | O52I2 I74L

CCC1OC(C)=C(O)C1=O (stereo not given)
inactive: O52A1 | O52B6 V288I | O52E2 R264C | O52E4 | O52E5 | O52E8 | O52H1 A89T H130R C242R | O52H1 H130R C242R | O52H1 | O52I2 I74L

CCCCCC(S)C(C)CO (stereo not given)
inactive: O52E8 | O52H1

CCCCCCC=CCCC=O
inactive: O52A1 | O52B6 V288I | O52E2 R264C | O52E4 | O52E8 | O52H1 A89T H130R C242R | O52H1 H130R C242R | O52H1 | O52I2 I74L

CCCCC(S)C(C)CO (stereo not given)
inactive: O52E8 | O52H1

CC1=NC(C)C(C)S1 (stereo not given)
inactive: O52A1 | O52B6 V288I | O52E2 R264C | O52E4 | O52E5 | O52E8 | O52H1 A89T H130R C242R | O52H1 H130R C242R | O52H1 | O52I2 I74L

Cc1cnc(C)c(C)n1
inactive: O52A1 | O52B6 V288I | O52E2 R264C | O52E4 | O52E5 | O52E8 | O52H1 A89T H130R C242R | O52H1 H130R C242R | O52H1 | O52I2 I74L

CCCC(S)CCOC(C)=O (stereo not given)
inactive: O52A1 | O52B6 V288I | O52E2 R264C | O52E4 | O52E5 | O52E8 | O52H1 A89T H130R C242R | O52H1 H130R C242R | O52H1 | O52I2 I74L

CCC1OC(=O)C(O)=C1C (stereo not given)
inactive: O52A1 | O52B6 V288I | O52E2 R264C | O52E4 | O52E5 | O52E8 | O52H1 A89T H130R C242R | O52H1 H130R C242R | O52H1 | O52I2 I74L

CCCCCC1CCCC(=O)O1 (stereo not given)
inactive: O52E8 | O52H1

CC1CCCCCCCCCCCCC(=O)C1 (stereo not given)
inactive: O52E8 | O52H1

CCC(S)C(C)CO (stereo not given)
inactive: O52E8 | O52H1

CC(CO)CS (stereo not given)
inactive: O52E8 | O52H1

CCCCCC(=O)C(C)C(C)=O (stereo not given)
inactive: O52E8 | O52H1

CC(=O)c1c(C)c([N+](=O)[O-])c(C(C)(C)C)c([N+](=O)[O-])c1C
inactive: O52E8 | O52H1

CC1=C(O)C(=O)OC1C (stereo not given)
inactive: O52A1 | O52B6 V288I | O52E2 R264C | O52E4 | O52E5 | O52E8 | O52H1 A89T H130R C242R | O52H1 H130R C242R | O52H1 | O52I2 I74L

— the M2OR odorant receptor database
